According to ChEMBL document CHEMBL1152555, “Design, synthesis and cruzain docking of 3-(4-substituted-aryl)-1,2,4-oxadiazole-N-acylhydrazones as anti-Trypanosoma cruzi agents” (Bioorg Med Chem, 2009):

Legend:
[1] = Cytotoxicity against BALB/c mouse splenocyte assessed as [3H]thymidine incorporation by beta-counting; format: cell-based; conditions: splenocytes, read-out: MNCC
Procedure, shortened: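 Splenocytes from BALB/c mice were plated at 5 × 10⁶ cells per well in DMEM with FCS and gentamycin. Each compound was tested at […], in triplicate, from DMSO stock. Cells were given ³H-thymidine at 1 µCi per well for 24 h at 37 °C and 5% CO₂. Incorporation was compared with untreated wells. The reported value is the highest concentration reducing incorporation by less than 10%.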

Trypanosoma cruzi [2] = test: Antitrypanosomal activity against Trypanosoma cruzi Y strain
Trypanosoma cruzi [3] = test: Antitrypanosomal activity against Trypanosoma cruzi trypomastigote Y strain after 24 hrs by trypan blue exclusion assay
Mus musculus = test: Toxicity in mouse assessed as general toxicity at 100 mg/kg, ip after 72 hrs; format: organism-based; design: dose 100 mg/kg, route intraperitoneal; conditions: in vivo
Procedure, shortened: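 Mice received a single intraperitoneal dose of 100 mg/kg. They were watched for 72 h for general toxicity signs, including behavior and feeding, and for survival. Controls received only 100 µL of 30% DMSO:70% H₂O (v/v).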

For `O=C(N/N=C/c1ccc(O)cc1)c1nc(-c2ccc(Cl)cc2)no1`, the MNTC [1] was under 1.1 µg/mL, the IC50 (Trypanosoma cruzi [2]) was 21.6 µM and the IC50 (Trypanosoma cruzi [3]; read-out: IC50) was 21.2 µM. The IC50 (Trypanosoma cruzi [3]; read-out: pIC50 (converted)) was 21.4 µM.

Compound `O=C(N/N=C/c1ccc(O)cc1)c1nc(-c2ccc(F)cc2)no1` has an MNTC [1] of under 1.1 µg/mL, an IC50 (Trypanosoma cruzi [2]) of 21 µM and an IC50 (Trypanosoma cruzi [3]; read-out: IC50) of 16.7 µM. The IC50 (Trypanosoma cruzi [3]; read-out: pIC50 (converted)) was 16.6 µM.

Compound `CC(=O)Nc1ccc(/C=N/NC(=O)c2nc(-c3ccc(Br)cc3)no2)cc1` has an MNTC [1] of 33 µg/mL and an IC50 (Trypanosoma cruzi [2]) of over 150 µM.

Work on `O=C(N/N=C/c1ccc(O)cc1)c1nc(-c2ccc([N+](=O)[O-])cc2)no1` yielded an MNTC [1] of under 1.1 µg/mL, an IC50 (Trypanosoma cruzi [2]) of 25.2 µM and an IC50 (Trypanosoma cruzi [3]; read-out: IC50) of 21.3 µM. It also gave an IC50 (Trypanosoma cruzi [3]; read-out: pIC50 (converted)) of 21.4 µM.

In the case of `O=C(N/N=C/c1ccc(O)cc1)c1nc(-c2ccccc2)no1`, the MNTC [1] is reported as 3.3 µg/mL, the IC50 (Trypanosoma cruzi [2]) is reported as 78.3 µM and the IC50 (Trypanosoma cruzi [3]; read-out: IC50) is reported as 35.7 µM. It also gave an IC50 (Trypanosoma cruzi [3]; read-out: pIC50 (converted)) of 35.5 µM.

For `CC(=O)Nc1ccc(/C=N/NC(=O)c2nc(-c3ccc([N+](=O)[O-])cc3)no2)cc1`, the MNTC [1] was 33 µg/mL and the IC50 (Trypanosoma cruzi [2]) was over 150 µM.

`O=C(Cn1ccnc1[N+](=O)[O-])NCc1ccccc1` [BENZNIDAZOLE] gave an MNTC [1] of 100 µg/mL and an IC50 (Trypanosoma cruzi [3]; read-out: pIC50 (converted)) of 5.01 µM.

For `CC(=O)Nc1ccc(/C=N/NC(=O)c2nc(-c3ccccc3)no2)cc1`, the MNTC [1] was 95 µM, the Activity (Mus musculus) was “Non-toxic” and the IC50 (Trypanosoma cruzi [2]) was 14.2 µM. The IC50 (Trypanosoma cruzi [3]; read-out: IC50) was 3.6 µM and the IC50 (Trypanosoma cruzi [3]; read-out: pIC50 (converted)) was 3.63 µM.

With `COc1ccc(-c2noc(C(=O)N/N=C/c3ccc(NC(C)=O)cc3)n2)cc1` the MNTC [1] was 100 µg/mL and the IC50 (Trypanosoma cruzi [2]) was over 150 µM.

With `CC(=O)Nc1ccc(/C=N/NC(=O)c2nc(-c3ccc(O)cc3)no2)cc1` the MNTC [1] was 33 µg/mL and the IC50 (Trypanosoma cruzi [2]) was over 150 µM.

`CC(=O)Nc1ccc(/C=N/NC(=O)c2nc(-c3ccc(F)cc3)no2)cc1` gave an MNTC [1] of 33 µg/mL and an IC50 (Trypanosoma cruzi [2]) of over 150 µM.

With `CC(=O)Nc1ccc(/C=N/NC(=O)c2nc(-c3ccc(Cl)cc3)no2)cc1` the MNTC [1] was 100 µg/mL and the IC50 (Trypanosoma cruzi [2]) was over 150 µM.

Work on `Cc1ccc(-c2noc(C(=O)N/N=C/c3ccc(O)cc3)n2)cc1` yielded an MNTC [1] of under 1.1 µg/mL, an IC50 (Trypanosoma cruzi [2]) of 47.8 µM and an IC50 (Trypanosoma cruzi [3]; read-out: IC50) of 17.9 µM. For the same compound, the IC50 (Trypanosoma cruzi [3]; read-out: pIC50 (converted)) was 17.8 µM.

For `CC(=O)Nc1ccc(/C=N/NC(=O)c2nc(-c3ccc(C)cc3)no2)cc1`, the MNTC [1] was 30 µM, the IC50 (Trypanosoma cruzi [2]) was 9.8 µM and the IC50 (Trypanosoma cruzi [3]; read-out: IC50) was 3.9 µM. The IC50 (Trypanosoma cruzi [3]; read-out: pIC50 (converted)) was 3.89 µM.

For `O=C(N/N=C/c1ccc(O)cc1)c1nc(-c2ccc(Br)cc2)no1`, the MNTC [1] was 97 µM, the Activity (Mus musculus) was “Non-toxic” and the IC50 (Trypanosoma cruzi [2]) was 19.6 µM. The IC50 (Trypanosoma cruzi [3]; read-out: IC50) was 20.5 µM and the IC50 (Trypanosoma cruzi [3]; read-out: pIC50 (converted)) was 20.4 µM.

In the case of `O=C(N/N=C/c1ccc(O)cc1)c1nc(-c2ccc(O)cc2)no1`, the MNTC [1] is reported as 100 µg/mL, the IC50 (Trypanosoma cruzi [2]) is reported as 127 µM and the IC50 (Trypanosoma cruzi [3]; read-out: IC50) is reported as 100 µM. It also gave an IC50 (Trypanosoma cruzi [3]; read-out: pIC50 (converted)) of 100 µM.

In the case of `CN(C)c1ccc(C(=C2C=CC(=[N+](C)C)C=C2)c2ccc(N(C)C)cc2)cc1` [GENTIAN VIOLET], the MNTC [1] is reported as under 1 µg/mL and the IC50 (Trypanosoma cruzi [3]; read-out: IC50) is reported as 2.1 µM.

With `COc1ccc(-c2noc(C(=O)N/N=C/c3ccc(O)cc3)n2)cc1` the MNTC [1] was 85 µM, the IC50 (Trypanosoma cruzi [2]) was 13.8 µM and the IC50 (Trypanosoma cruzi [3]; read-out: IC50) was 32.5 µM. It also gave an IC50 (Trypanosoma cruzi [3]; read-out: pIC50 (converted)) of 32.4 µM.
